CHRM5 agonist = agonists of human muscarinic M5 receptor (CHRM5). P08912. CHO-K1 hM5 cells, Fluo-8 calcium fluorescence; 0% DMSO wells, 100% maximal acetylcholine response. activation, % at 3 µM. 0.19% of 360,000 active. AID 624037;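 active = activation above the run's mean over test compounds plus 3 SD, cut at about 23% in these data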;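 also: signal is peak over basal fluorescence ratio across the kinetic read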
Target sequence (P08912 whole entry, looked up): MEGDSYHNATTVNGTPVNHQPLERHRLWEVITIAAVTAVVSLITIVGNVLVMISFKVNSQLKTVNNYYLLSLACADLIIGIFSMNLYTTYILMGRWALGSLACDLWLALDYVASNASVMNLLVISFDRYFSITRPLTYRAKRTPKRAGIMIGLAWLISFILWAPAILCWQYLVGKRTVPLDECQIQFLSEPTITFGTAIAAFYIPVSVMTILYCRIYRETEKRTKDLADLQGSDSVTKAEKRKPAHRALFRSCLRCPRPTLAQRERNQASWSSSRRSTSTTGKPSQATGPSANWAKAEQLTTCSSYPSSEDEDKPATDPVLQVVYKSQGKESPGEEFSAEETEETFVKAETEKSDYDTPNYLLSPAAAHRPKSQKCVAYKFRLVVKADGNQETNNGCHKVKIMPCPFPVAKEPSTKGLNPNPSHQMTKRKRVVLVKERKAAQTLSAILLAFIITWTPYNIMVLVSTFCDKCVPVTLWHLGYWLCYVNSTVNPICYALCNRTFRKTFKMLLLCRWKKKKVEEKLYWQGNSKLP
M5 PAM = potentiates acetylcholine response at human M5 receptor | P08912 | CHO-K1 hM5, Fluo-8 calcium, ACh EC20 PAM; 0% = ACh EC20, 100% = ACh EC100 | activation, % at 3 µM | 0.3% of 360,000 active | AID 624038;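 active = activation above the run cutoff, the mean activation of all test compounds plus 3 SD, cut at about 18% in these data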
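System – CHO-K1 hM5 cells · Compound – 3 µM, single dose · Incubation – compound preincubation 140 s before EC20 acetylcholine addition · Technique – Fluo-8 calcium fluorescence · Measure – Max/basal fluorescence ratio as % of EC20–EC100 ACh window · Benchmarks – low control EC20 acetylcholine (0%), high control EC100 acetylcholine (100%) · Replication – singlicate, one well per test compound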
CHO-K1 Ca ag = M1 agonist counterscreen hit in parental CHO-K1 cells. AID 602248. Fluo-8 calcium fluorescence; scaled to maximal ATP response, vehicle zero. 0.48% of 360,000 active. activation, % at 3 µM; in the data active = activation above about 15%;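 also: untransfected CHO-K1 host cells lacking M1 receptor as counterscreen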
CHO-K1 Ca PAM = nonselective activator or artifact in parental CHO-K1 calcium assay | ATP EC20, Fluo-8 calcium fluorescence; 0% at ATP EC20, 100% at ATP max | activation, % at 3 µM | 0.02% of 360,000 active | AID 602247;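 active = activation above the run cutoff, the mean activation of all test compounds plus 3 SD, cut at about 40% in these data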;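 also: peak over basal fluorescence ratio in a 140 s read after ATP addition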
CHRM5 antagonist = CHRM5 antagonism in calcium assay; P08912; CHO-hM5 cells, Fluo-8 calcium fluorescence, ACh EC80; inhibition, % at 3 µM; 0.59% of 360,000 active;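 active = inhibition above a per-plate cutoff, the mean of that plate's test compounds plus 3 SD, cut at about 27% in these data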;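 also: 0% = acetylcholine EC80 with DMSO and 100% = DMSO without agonist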
CHO-K1 Ca antag = nonselective inhibitor or artifact in parental CHO-K1 cells; 0.6% of 360,000 active; inhibition, % at 3 µM; ATP-induced calcium, Fluo-8 fluorescence; AID 602250;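 active = inhibition above a per-plate cutoff, the plate's mean sample inhibition plus 3 SD, cut at about 24% in these data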;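 also: 0% = DMSO plus EC80 ATP and 100% = DMSO alone without ATP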
Starred values were filed as active, the others as inactive; ! = a repeat was not active. Only some compounds are listed: those with a hit (about 1.7% of all), similar ones and a draw of the others.

SMILES	CHRM5 agonist	M5 PAM	CHO-K1 Ca ag	CHO-K1 Ca PAM	CHRM5 antagonist	CHO-K1 Ca antag
COC(=O)C1=C(c2ccc(F)cc2F)C[C@@H]2CC[C@H]1N2C(=O)N1CCOCC1	0	-3	0	11	3	-3
COC1=CC(=O)OC(/C=C/c2ccccc2)C1 (configuration not stated)	0	-6	0	-9	1	46*
CC[N+]12CCC(CC1)C(C(O)(c1ccccc1)c1ccccc1)C2 (configuration not stated)	-18	-32	1	22	86*	-13
CCC(CO)Nc1ccc([N+](=O)[O-])c2cccnc12 (configuration not stated)	-2	-9	0	3	9	0
CP(=O)(O)CN1CCCCC1	0	-2	0	-6	4	-8
O=[N+]([O-])c1ccc(N2CCCCCC2)c2nonc12	545*	-34	162*	-20	58*	53*
COC(=O)C1=C(c2cccc(OCc3ccccc3)c2)C[C@@H]2CC[C@H]1N2C(=O)NC1CCN(Cc2ccccc2)CC1	-9	-11	2	9	5	-12
CC(C)C(=O)c1cn(Cc2ccc(C#N)cc2)c2ccccc12	-6	4	1	-5	-1	13
CCOC(C(=O)OCCCN(CC)CC)(c1ccccc1)c1ccccc1	-9	-14	1	22	12	-20
CCOc1ccc(-c2c(C)n(-c3ccc(OCC)cc3)c3[n+]2CCCCC3)cc1	-4	-30	12	-15	35*	40*
NNC(=O)CN1C(=O)CN=C(c2ccccc2)c2cc(Br)ccc21	-1	0	0	21	15	-8
C[N+]1(C)[C@@H]2CC[C@H]1CC(OC(=O)C(CO)c1ccccc1)C2 (some centres not stated)	-2	-18	0	9	99*	5
O=C1NC(=S)NC(=O)C1=Cc1cccc2cc3ccccc3cc12	-5	6	-1	1	-10	-6
O=[N+]([O-])c1ccc(N2CCCCC2)c2ncccc12	-7	-10	0	-1	27	8
Fc1ccc(C(OCCN2CCCC2)c2ccc(F)cc2)cc1	-5	-18	1	6	54*	-1
Cc1cc(C=O)c(C)n1CC1CCCO1 (configuration not stated)	-7	18*	0	25	-11	-14
C[C@]12CCC3C(CC[C@H]4C[C@H](O)CC[C@]34C)C1C[C@@H](O)[C@@H]2O (some centres not stated)	0	7	1	4	3	-8
Cn1cc(C(=O)c2ccccc2)c2ccccc21	31*	-11	-1	16	-3	-10
Cc1cc2c(C(F)(F)F)cc(=O)oc2c2c1NCCC2	0	8	2	10	-15	-5
C[N+]12CCC(CC1)C(C(O)(c1cccc(Cl)c1)c1cccc(Cl)c1)C2 (configuration not stated)	-20	-30	1	3	74*	-11
COc1cccc(C(c2nnnn2-c2ccc3c(c2)OCCO3)N2CCC(n3c(=O)[nH]c4ccccc43)CC2)c1OC (configuration not stated)	30*	-10	6	31	15	-6
O=c1[nH]c(=O)n(CCC2=CCCCC2)c(O)c1/C=N/N1CCOCC1	1	-12	0	-24	13	25*
O=C(COc1ccccc1Cl)N1CCCC(N2CCN(c3ccc(F)cc3)CC2)C1 (configuration not stated)	-2	-7	15*	7	6	15
CCN(CC)P(=O)(c1n(CC)cc[n+]1CC)N(CC)CC	-1	1	-1	-16	1	32*
C=CCn1c(O)c(/C=N/N2CCCCC2)c(=O)[nH]c1=O	15	3	2	-24	-13	-11
SMILES	CHRM5 agonist	M5 PAM	CHO-K1 Ca ag	CHO-K1 Ca PAM	CHRM5 antagonist	CHO-K1 Ca antag
N#Cc1ccc(N2CCNCC2)c(F)c1	-3	3	1	7	-4	7
O=C1c2ccccc2C(=O)N1Cc1nc2ccccc2c(=O)n1-c1ccccn1	-3	11	0	11	-2	-4
O=C1C=C2c3ccccc3CC(C(=O)O)C2CC1 (configuration not stated)	3	5	0	8	-7	0
C[N+]1([O-])[C@@H]2CC(OC(=O)[C@H](CO)c3ccccc3)C[C@H]1[C@@H]1O[C@@H]12 (some centres not stated)	-1	-18	0	-6	98*	9
COCCNC(=O)N1[C@H]2CC[C@@H]1C(C(=O)OC)=C(c1ccc(OC(F)(F)F)cc1)C2	-8	9	0	-10	-7	-3
O=c1cc(C(F)(F)F)c2cc3c4c(c2o1)CCCN4CCC3	71*	-16	89*	-9	52*	59*
COc1cc(CNCCc2c[nH]c3ccccc23)cc(OC)c1OC	1	-1	1	22	0	-3
COC(=O)C1=C(c2ccc(OCc3ccccc3)cc2)C[C@@H]2CC[C@H]1N2C(=O)NCc1cccc(C(F)(F)F)c1	-3	3	1	8	8	-9
CN(C)[C@@H]1C(=O)C(C(N)=O)=C(O)[C@@]2(O)C(=O)C3=C(O)c4c(O)cccc4[C@@](C)(O)C3[C@H](O)C12 (some centres not stated)	1	-19	4	-7	23	27*!
CC(C)c1onc(C(=O)N2CCC3(CC2)OCCO3)c1[N+](=O)[O-]	-4	0	0	-19	-2	-4
CC12C=CC(=O)CC1CCC1C2CCC2(C)C(O)C(O)CC12 (configuration not stated)	5	-24	7	-7	35*	14
CN(C)P(=NC(=S)c1cccn1C)(N(C)C)N(C)C	-7	-26	0	2	27*	-21
C[C@@H]1CC[C@@]2(NC1)O[C@H]1C[C@H]3[C@@H]4CC=C5C[C@@H](O)CC[C@]5(C)[C@H]4CC[C@]3(C)[C@H]1[C@@H]2C	1	-12	7	15	12	4
Cc1ccc(-n2c(-c3cccs3)nc3ccccc3c2=O)cc1	-5	-1	0	7	-1	-4
C=CCC1(Nc2ccccc2)CC(C)N(C)CC1C (configuration not stated)	-21	-35	0	-29	52*	20
